# A selection: hits, their analogues and other compounds. The true share with any hit is near 1.3%.
# TAG inh = inhibitors of triacylglycerol accumulation; H9c2 cells, Nile Red lipid (TAG) fluorescence; cells loaded with 200 µM oleic acid; inhibition, % at 12.5 µM; actives 0.66% (n = 230,000);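 active means pattern-corrected inhibition of lipid staining of at least 50% with the nuclear-stain viability signal not falling by more than 50%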
# sPLA2-III inh = Blocks human group III sPLA2 activity; actives 0.56% (n = 370,000); QFRET BODIPY PC-A2 liposome hydrolysis, fluorescence; inhibition, % at 12.2 µM; AID 743126;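 active means inhibition above mean plus 3 SD of compounds lying within the high and low control bounds, cut at about 19% in these data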
# Target sequence (Q9NZ20 whole entry, looked up): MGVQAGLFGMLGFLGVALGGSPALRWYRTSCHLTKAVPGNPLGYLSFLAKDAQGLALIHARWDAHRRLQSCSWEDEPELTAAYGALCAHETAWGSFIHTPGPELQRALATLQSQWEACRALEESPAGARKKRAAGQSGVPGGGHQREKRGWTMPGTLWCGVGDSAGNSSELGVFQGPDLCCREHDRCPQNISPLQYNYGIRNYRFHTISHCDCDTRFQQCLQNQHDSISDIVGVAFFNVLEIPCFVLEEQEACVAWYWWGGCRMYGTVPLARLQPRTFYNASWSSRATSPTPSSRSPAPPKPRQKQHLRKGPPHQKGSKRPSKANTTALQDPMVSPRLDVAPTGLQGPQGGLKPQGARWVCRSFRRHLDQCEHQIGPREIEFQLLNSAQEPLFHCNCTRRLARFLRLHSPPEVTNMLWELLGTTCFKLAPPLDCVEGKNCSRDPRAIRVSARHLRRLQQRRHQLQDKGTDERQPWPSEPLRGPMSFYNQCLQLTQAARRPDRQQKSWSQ
# MT1-MMP act inh = blocks activation of human MT1-MMP; P50281; HT1080 RFP-PRO-GFP cells, GFP/RFP ratio fluorescence, overnight; percent of plate control window, DMSO zero; GFP/RFP ratio change, % at 20 µM; actives 0.061% (n = 360,000);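 active means GFP/RFP ratio change of at least 30% with cell ATP level not reduced by more than half and red fluorescence within 50% of control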
#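 Assay system: HT1080 RFP-PRO-GFP cells. Benchmarks: DMSO vehicle wells and RFP-L50D-GFP reporter cell wells. Times: overnight cell settling, then overnight compound exposure, 37 °C, 5% CO2. Compound: 20 µM single dose, 1% DMSO. Read-out basis: GFP/RFP fluorescence ratio.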
# Efflux pump inh = blocks antifungal efflux pumps in multiplex yeast assay; S. cerevisiae Candida pump triplex, Nile Red efflux; inhibition, % at 10 µM; actives 0.44% (n = 330,000); AID 485275;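 active means plate passing quality check with inhibition over a set limit, or well fluorescence over plate mean plus 4 SD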;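 further: Nile Red retained in pooled yeast measured as flow cytometry median fluorescence; higher means more Nile Red kept so more efflux inhibition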
# Yeast cmpd fluor = compound fluorescence in yeast efflux pump counter-screen; shares compounds with Efflux pump inh; S. cerevisiae AD/pABC3, flow cytometry; fluorescence ratio to DMSO, % at 10 µM; actives 4% (n = 1,700); AID 588517;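 active means fluorescence ratio to DMSO above its plate's cutoff, the plate mean ratio plus 5 SD, cut at about 210% in these data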;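 further: unstained yeast with no Nile Red so the signal is compound autofluorescence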
# CaMdr1 efflux inh = blocks the Candida albicans Mdr1 efflux pump in yeast. inhibition, % at 10 µM. actives 1% (n = 1,700). shares compounds with Efflux pump inh. AID 588518. S. cerevisiae AD/CaMDR1, Nile Red efflux, flow cytometry; in the data active means inhibition above about 26%;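 further: higher means more Nile Red retained so more efflux inhibition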
# CaCdr2 efflux inh = blocks the Candida albicans Cdr2 efflux pump in yeast; shares compounds with Efflux pump inh; Nile Red retention ratio vs DMSO, % at 10 µM; actives 4% (n = 1,700); S. cerevisiae AD/CaCDR2, Nile Red retention, flow cytometry; AID 588520; in the data active means Nile Red retention ratio vs DMSO above about 190%;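 further: higher ratio means more blocking of Cdr2 efflux of the dye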
# Cdr1 pump inh = Candida Cdr1 efflux pump inhibition. shares compounds with Efflux pump inh. S. cerevisiae AD/CaCDR1, Nile Red efflux, flow cytometry. inhibition, % at 10 µM. actives 1% (n = 1,700);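 active means inhibition above the screen-wide mean plus twice its standard deviation, cut at about 32% in these data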
# A number is an active result; 0 = inactive; - = no result shown.
SMILES,TAG inh,sPLA2-III inh,MT1-MMP act inh,Efflux pump inh,Yeast cmpd fluor,CaMdr1 efflux inh,CaCdr2 efflux inh,Cdr1 pump inh
CC(/C=N/n1c(-c2ccc(C)cc2)n[nH]c1=S)=C\c1ccco1,-,0,0,0,-,-,-,-
CCCCNC(=O)OCC(CC)NC(=O)OC(C)C (configuration not stated),0,0,0,1.9,0,0,0,0
O=C(CSc1ccc(Br)cc1)Nc1ccccc1N1CCOCC1,0,0,0,0,-,-,-,-
COc1cc(/C=C(\C#N)C(=O)Nc2cccc3ncccc23)cc(OC)c1OC,0,0,0,3.4,0,0,0,0
COc1ccc2sc(-c3ccccc3OC)c(-c3ccc(OCCN4CCOCC4)cc3)c2c1,0,-,0,128.3,0,89.4,0,100.3
COc1cc(NC(=O)CCC(=O)N2CCN(S(=O)(=O)c3ccc(C)cc3)CC2)cc(OC)c1,0,0,0,-,-,-,-,-
CCOc1ccc(S(=O)(=O)N(C(=O)c2ccco2)c2cc3sc(=O)oc3c3ccccc23)cc1,-,0,0,2.0,0,0,0,0
O=C(CCc1ccccc1)NC(=S)Nc1ccc(S(=O)(=O)N2CCOCC2)cc1,-,0,0,8.0,0,0,0,0
CC(C)c1ccccc1-n1c(SCc2cc(=O)oc3ccc4ccccc4c23)nnc1-c1cccnc1,-,0,0,15,0,0,0,0
COc1ccc(S(=O)(=O)Nc2cc(Sc3ncn[nH]3)c(O)cc2C)cc1,0,0,0,0,0,0,0,0
Cc1ccccc1NC(=S)NCc1ccccc1,0,0,0,8.9,0,0,0,0
COc1ccc(-c2nn(-c3ccccc3)cc2/C=N/O)cc1,-,0,0,0,-,-,-,-
O=C(COC(=O)c1ccc(O)cc1O)NCCN1C(=O)CSC1=O,0,0,0,0,0,0,0,0
COc1ccccc1NC(=O)CNc1ccc(F)c(Cl)c1,-,0,0,14,0,0,0,0
CCN(CC)c1ccc(/C=N/Nc2nc3ccccc3[nH]2)cc1,-,0,0,-,-,-,-,-
N#C/C(=C\c1ccc(Cl)cc1)C(=O)Nc1cccnc1,0,0,0,0,-,-,-,-
CCC1=C(OC(=O)N(CC)CC)N2C(=O)OC(=NCCc3c[nH]c4ccccc34)[C@]2(Cc2ccccc2)[C@H]2C1=CC[C@H]1C(=O)N(CC(=O)OC)C(=O)[C@H]12,0,0,0,7.3,0,0,0,0
C=CCn1c(SCc2ccc(C(=O)OC)cc2)nnc1-c1sc(N)nc1C,-,0,0,15.2,0,0,0,0
COc1cccc(/C=C2/SC(=S)N(CCCC(=O)Nc3ccc(O)cc3)C2=O)c1,0,0,0,0,-,-,-,-
Cc1ccc(CSc2sc(C(=O)c3ccccc3)c(N)c2C#N)cc1,0,0,0,0,-,-,-,-
COc1cc(OC)c(C(=O)OCC(=O)Nc2cccc(S(=O)(=O)NC3=NCCCCC3)c2)cc1OC,0,0,0,-,-,-,-,-
COc1ccc(C(C(=O)NC(C)(C)C)N(CCO)C(=O)CCC(=O)Nc2cc(C)on2)cc1 (configuration not stated),-,0,0,0,0,0,0,0
CCc1ccccc1NC(=O)NNC(=O)c1ccc2ccccc2c1O,0,0,0,0,-,-,-,-
N#C/C(=C\c1ccc(O)c(O)c1)C(=O)Nc1cccc2ncccc12,-,0,0,0,0,0,0,0
O=C(O)c1cccc(CN2C(=O)CSC2=O)c1,0,0,0,0.9,0,0,0,0
SMILES,TAG inh,sPLA2-III inh,MT1-MMP act inh,Efflux pump inh,Yeast cmpd fluor,CaMdr1 efflux inh,CaCdr2 efflux inh,Cdr1 pump inh
CC#CC[N+](C)(C)CCCCCCCC,0,0,0,0,-,-,-,-
COC(=O)[C@]12C[C@H](CC(=O)NCc3cccc(C(F)(F)F)c3)C(=O)N(CCc3ccc(OC)c(OC)c3)C1=C[C@H](C(C)C)O[C@@H]2C1CC1,-,0,-,-,-,-,-,-
O=C(NCc1ccccc1F)C1CCCN1S(=O)(=O)c1ccc(F)cc1 (configuration not stated),-,0,0,0,-,-,-,-
Cc1ccc(Nc2nc(Cl)nc(NC(C)(C)C)n2)cc1,-,0,0,1.1,0,0,0,0
CSc1ccc(CN(C)CC(=O)Nc2cccc(Br)c2)cc1,-,0,0,9.7,0,0,0,0
O=C(NCCC1=CCCCC1)c1ccc(Cl)c(S(=O)(=O)N2CCCCC2)c1,0,0,0,0,-,-,-,-
CC(=O)OCCn1c2nc(=O)[nH]c(=O)c-2nc2cc(C)c(C)cc21,-,0,0,0.7,0,0,0,0
O=S(=O)(Nc1cc(Sc2ncn[nH]2)c(O)c2ccccc12)c1ccccc1,-,0,0,-,0,0,0,0
CCC(Cc1ccccc1)NS(=O)(=O)c1c(C)nc2sccn2c1=O (configuration not stated),0,0,0,0,-,-,-,-
CC1CN(c2ccc([N+](=O)[O-])c(NCCOc3ccc(Cl)cc3)c2)CC(C)N1 (configuration not stated),-,0,0,0,-,-,-,-
COc1ccccc1-c1sc2ccccc2c1-c1ccc(OCCN2CCOCC2)cc1,0,0,0,0,0,0,0,0
Cc1ccccc1-c1csc(N)n1,0,0,0,-,-,-,-,-
CCOC(=O)c1cc2sccc2n1CC(=O)c1ccc2c(c1)OCCO2,-,0,0,0.5,0,0,0,0
COc1ccc(-c2cc(C(=O)Nc3ccc(C)c(N)c3)c3ccccc3n2)cc1,0,0,0,0.5,0,0,0,0
Cc1ccc(NC2(C(N)=O)CCCC2)cc1,0,0,0,-,-,-,-,-
N#C/C(=C/c1ccc(-c2ccc(Br)cc2)o1)C(=O)NC1CCCCC1,-,0,0,1.7,0,0,0,0
CC(=O)c1ccc(Nc2nc(C(N)COCc3ccccc3)cs2)cc1 (configuration not stated),0,0,0,-,-,-,-,-
Cc1ccc(C(=O)COc2ccccc2-c2ccccc2)cc1C,-,0,0,13,0,0,0,0
COc1cc(/C=C2/CC/C(=C/c3ccc(O)c(OC)c3)C2=O)ccc1O,0,0,0,0.5,0,0,0,0
COCCOC(=O)c1c(C)oc2ccc(NS(=O)(=O)c3ccc(F)cc3)cc12,0,0,0,0.4,0,0,0,0
O=C(Nc1ccc(NC(=S)NC(=O)c2cccs2)cc1)c1ccccc1,-,0,0,0,-,-,-,-
Cc1nc2sc3c(c2c2nnc(SCC(=O)NCc4ccco4)n12)CCCC3,0,0,0,0.8,0,0,0,0
